Data set [1] relates to Caco-2. Description: Effect on beta-catenin protein expression in human Caco-2 cells at 1 ug/ml incubated for 48 hrs by Western blot analysis. Format: functional, cell-based. The conditions noted are these: dose 1.0 µg/ml. In outline:
(§1)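 Caco-2 cells (0.25 × 10^6/well) were treated at 1 µg/mL for 48 h and lysed in pH 7.4 Tris/NaCl/Triton/EDTA buffer with protease and phosphatase inhibitors. 30 µg protein was run per lane on 4–15% gels and blotted for pSer9-GSK3β, total GSK3β, pSer473-Akt, total Akt and β-catenin, with actin as loading control. Detection was by ECL; n=2, t-test versus DMSO.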

Data set [2] is described as follows: Cytostatic activity against human Colorectal epithelial cells isolated from patient with well-differentiated colonic adenocarcinoma cultured as organoids assessed as inhibition of cell growth at 0.1 ug/ml incubated for 48 hrs by CellTiter-Glo luminescence assay relative to control. Format: functional. The method, boiled down: (§2)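 Primary colonic epithelial cells (3 control and 2 CRC patients) were expanded as organoids or spheroids in Matrigel with EGF/noggin/Wnt3a/R-spondin medium. Single cells were seeded at 2500/well and allowed 48 h to form colonoids, then exposed for 48 h at 0.01, 0.1 or 1 µg/mL, with 5FdU at 1 µg/mL as positive control. Viability was read by CellTiter-Glo luminescence versus DMSO or medium control.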
In general terms: In ATP-based viability assays light output follows the ATP content of the culture.

The test system of data set [3] is Colorectal epithelial cell. As to the kind of experiment: Cytostatic activity against human Colorectal epithelial cells isolated from patient with well-differentiated colonic adenocarcinoma cultured as organoids at 1 ug/ml incubated for 48 hrs by CellTiter-Glo luminescence assay. Format: functional, cell-based. The following applies: dose 1.0 µg/ml. In outline:
as §2

The test system of data set [4] is Caco-2. As to the kind of experiment: Induction of morphological changes in human Caco-2 cells assessed as cellular aggregation at 1 ug/ml preincubated for 15 mins with PKCalpha inhibitor, Go6976 followed by compound addition and measured after 48 hrs by immunostaining based confocal microscopic analysis. The class given is functional, cell-based. The conditions noted are these: dose 1.0 µg/ml. In outline:
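Caco-2 cells were given 0.2 µM Gö6976 for 15 min before compound at 1 µg/mL for 48 h. PKCα was immunostained, nuclei and cytoskeleton were labelled, and cells were imaged by confocal microscopy (20X objective) in duplicate from one experiment.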

Data set [5] deals with Caco-2. As to the kind of experiment: Upregulation of AKT protein expression in human Caco-2 cells at 1 ug/ml incubated for 48 hrs by Western blot analysis. The class given is functional, cell-based. The conditions noted are these: dose 1.0 µg/ml. In outline:
as §1

Data set [6] can be described thus: Cytotoxicity against HIEC-6 cells assessed as inhibition of cell growth at 1 ug/ml incubated for 48 hrs by MTS assay. The class given is toxicity, cell-based. The conditions noted are these: human, hiec-6, 48 h, dose 1 µg/ml. The method, boiled down:
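HIEC6 cells were grown in OPTIMEM with GlutaMAX, Hepes and 10 ng/mL EGF and seeded at 60 000/well 48 h before dosing. Cells were exposed to 1 µg/mL for 48 h, and viability was read by MTS absorbance at 490 nm versus DMSO; 3 independent experiments, t-test.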
(In general: Tetrazolium assays rely on reduction of a dye to a coloured formazan, in cell work by metabolically active cells.)

The subject of data set [7] is Colorectal epithelial cell. As to the kind of experiment: Cytostatic activity against human Colorectal epithelial cells isolated from left colon of patient with recurrent diverticulitis cultured as organoids at 1 ug/ml incubated for 48 hrs by CellTiter-Glo luminescence assay. The class given is functional, cell-based. The following applies: dose 1.0 µg/ml. In outline:
as §2

The subject of data set [8] is Caco-2. As to the kind of experiment: Cytotoxicity against human Caco-2 cells assessed as cell death. Format: functional, cell-based.
Data set [9] relates to Caco-2. As to the kind of experiment: Induction of morphological changes in human Caco-2 cells assessed as cellular aggregates formation at 0.125 ug/ml incubated for 48 hrs by Hoechst 3342 and phalloidin staining based confocal microscopic analysis. The class given is functional, cell-based. The conditions noted are these: dose 0.125 µg/ml. The method, boiled down:
(§3)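 Caco-2 cells (40 000/well) were exposed for 48 h, then fixed in 3.7% PFA and permeabilised with Triton X100/BSA. Actin was stained with phalloidin and nuclei with Hoechst 3342, and cells were viewed by confocal microscopy.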

Data set [10] deals with Colorectal epithelial cell. Description: Cytostatic activity against human Colorectal epithelial cells isolated from patient with well-differentiated colonic adenocarcinoma and undergone nine courses of chemotherapy cultured as organoids at 1 ug/ml incubated for 48 hrs by CellTiter-Glo luminescence assay. The conditions noted are these: dose 1.0 µg/ml. The class given is functional, cell-based. The method, boiled down:
as §2

In data set [11] the test system is Caco-2. Description: Cytostatic activity against human Caco-2 cells assessed as inhibition of cell growth at 1 ug/ml preincubated for 30 mins with CRT0066854 hydrochloride followed by compound addition and measured after 48 hrs by MTS assay. The class given is functional, cell-based. The following applies: dose 1.0 µg/ml. In outline: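 Caco-2 cells were pretreated for 30 min with CRT0066854 hydrochloride (2.5 µM; 0.625 and 1.25 µM also tested), then given compound at 1 µg/mL for 48 h. MTS absorbance was read at 490 nm relative to DMSO controls; n=3, t-test.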

Data set [12] relates to Caco-2. As to the kind of experiment: Induction of morphological changes in human Caco-2 cells assessed as densification of cytoskeleton at 1 ug/ml incubated for 48 hrs by Hoechst 3342 and phalloidin staining based confocal microscopic analysis. The following applies: dose 1.0 µg/ml. Format: functional, cell-based. In outline:
as §3

Data set [13] relates to Colorectal epithelial cell. Description: Cytostatic activity against human Colorectal epithelial cells isolated from patient with fistulized sigmoiditis cultured as organoids at 1 ug/ml incubated for 48 hrs by CellTiter-Glo luminescence assay. The following applies: dose 1.0 µg/ml. Format: functional, cell-based. The method, boiled down:
as §2

The nature of data set [14]: Cytostatic activity against human Colorectal epithelial cells isolated from patient with well-differentiated colonic adenocarcinoma and undergone nine courses of chemotherapy cultured as organoids assessed as inhibition of cell growth at 0.1 ug/ml incubated for 48 hrs by CellTiter-Glo luminescence assay relative to control. Format: functional. In outline: as §2
For data set [15], the target named is RAC-alpha serine/threonine-protein kinase (Homo sapiens) (UniProt P31749). As to the kind of experiment: Inhibition of AKT in human Caco-2 cells assessed as reduction in phosphorylation at serine 473 residue at 1 ug/ml incubated for 48 hrs by Western blot analysis. The class given is cell-based. The following applies: dose 1.0 µg/ml. In outline: as §1
A general note: A western blot detects proteins with antibodies after separation by electrophoresis.

Data set [16] relates to Caco-2. Description: Induction of morphological changes in human Caco-2 cells at 1 ug/ml preincubated for 30 mins with CRT0066854 hydrochloride followed by compound addition and measured after 48 hrs by Hoechst 3342 and phalloidin staining based confocal microscopic analysis. Format: functional, cell-based. The following applies: dose 1.0 µg/ml. In outline:
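CRT0066854 hydrochloride (2.5 µM) was added to Caco-2 cells 30 min before compound at 1 µg/mL. After 48 h, nuclei and actin cytoskeleton were labelled and confocal views taken with a 20X objective; duplicates from one experiment.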

In data set [17] the target is Glycogen synthase kinase-3 beta (Homo sapiens) (UniProt P49841). As to the kind of experiment: Inhibition of GSK3beta in human Caco-2 cells assessed as increase in phosphorylation at serine 9 residue at 1 ug/ml preincubated for 30 mins with CRT0066854 hydrochloride followed by compound addition and measured after 48 hrs by Western blot analysis. The class given is cell-based. The conditions noted are these: dose 1.0 µg/ml. The method, boiled down:
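Caco-2 cells were pretreated with 2.5 µM CRT0066854 hydrochloride for 30 min, then treated at 1 µg/mL for 48 h. Lysates (30 µg protein) were immunoblotted for pSer9-GSK3β and total GSK3β, with actin loading control and ECL detection; n=2.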

For data set [18], the system named is Caco-2. Description: Upregulation of phosphorylated MEK at Ser217/221 level in human Caco-2 cells at 1 ug/ml preincubated for 30 mins with CRT0066854 hydrochloride followed by compound addition and measured after 48 hrs by Western blot analysis. The class given is functional, cell-based. The following applies: dose 1.0 µg/ml. The method, boiled down: (§4)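 Caco-2 cells (0.25 × 10^6/well) were treated at 1 µg/mL for 48 h, with or without 30 min pretreatment with 2.5 µM CRT0066854. Lysates (30 µg protein) were blotted for pSer217/221-MEK and total MEK, with actin as loading control. Detection was by ECL; n=2, t-test versus DMSO.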

The subject of data set [19] is Caco-2. Description: Induction of morphological changes in human Caco-2 cells assessed as reorganization of epithelial tissue architecture at 1 ug/ml incubated for 48 hrs by Hoechst 3342 and phalloidin staining based confocal microscopic analysis. The class given is functional, cell-based. The following applies: dose 1.0 µg/ml. In outline: as §3
Data set [20] concerns Caco-2. As to the kind of experiment: Induction of apoptosis in human Caco-2 cells assessed as increase in active caspase 3 level. Format: functional, cell-based.
Data set [21] concerns Caco-2. As to the kind of experiment: Effect on phosphorylated MEK at Ser217/221 level in human Caco-2 cells at 1 ug/ml measured after 48 hrs by Western blot analysis. Format: functional, cell-based. The conditions noted are these: dose 1.0 µg/ml. In outline: as §4

Active and inactive are the calls of the source. The calls are words filed in the database; no cut-off is given here.

RAC-alpha serine/threonine-protein kinase (Homo sapiens), sequence (P31749 whole entry): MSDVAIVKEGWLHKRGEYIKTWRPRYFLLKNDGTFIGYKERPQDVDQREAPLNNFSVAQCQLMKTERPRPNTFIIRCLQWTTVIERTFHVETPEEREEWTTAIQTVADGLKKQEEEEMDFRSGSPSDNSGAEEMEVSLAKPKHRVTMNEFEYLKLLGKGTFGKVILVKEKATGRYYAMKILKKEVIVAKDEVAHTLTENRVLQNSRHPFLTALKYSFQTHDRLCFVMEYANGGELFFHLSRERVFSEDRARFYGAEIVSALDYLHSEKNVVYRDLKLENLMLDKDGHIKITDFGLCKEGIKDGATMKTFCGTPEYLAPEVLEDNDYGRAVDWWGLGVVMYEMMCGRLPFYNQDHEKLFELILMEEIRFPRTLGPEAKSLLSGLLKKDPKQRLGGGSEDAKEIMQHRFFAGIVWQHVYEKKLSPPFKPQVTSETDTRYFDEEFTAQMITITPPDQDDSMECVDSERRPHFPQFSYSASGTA
Glycogen synthase kinase-3 beta (Homo sapiens), sequence (P49841 whole entry, looked up): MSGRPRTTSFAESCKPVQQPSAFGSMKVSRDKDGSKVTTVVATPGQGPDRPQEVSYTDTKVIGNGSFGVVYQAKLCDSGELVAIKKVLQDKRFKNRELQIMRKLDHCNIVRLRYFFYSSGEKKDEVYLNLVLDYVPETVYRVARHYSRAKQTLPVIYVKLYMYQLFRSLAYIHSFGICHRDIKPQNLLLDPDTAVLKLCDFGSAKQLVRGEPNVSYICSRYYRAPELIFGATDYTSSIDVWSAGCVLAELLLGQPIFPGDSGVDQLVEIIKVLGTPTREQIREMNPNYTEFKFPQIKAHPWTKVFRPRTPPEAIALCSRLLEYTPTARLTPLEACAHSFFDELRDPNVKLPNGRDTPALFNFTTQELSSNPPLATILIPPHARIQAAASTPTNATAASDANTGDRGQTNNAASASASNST

For `C=C(C)[C@]12C[C@@H](C)[C@@]34O[C@](/C=C/C=C/CCCCCCCCC)(O[C@@H]1[C@@H]3[C@@H]1O[C@]1(CO)[C@@H](O)[C@]1(O)C(=O)C(C)=C[C@H]14)O2`, the result in [1], in [8], in data set [11], in data set [16], in data set [20] and in [21] was inactive. Moreover, the inhibition at 0.1 µg/mL in data set [2] and in [14] was 40% throughout. In addition, the outcome in data set [3], in [4], in data set [5], in data set [7], in data set [9] and in [10] was Active. Besides, the result in data set [12], in data set [13], in data set [18] and in [19] was Active. For the same compound, the Activity result in [6] was “Non-Toxic”. For the same compound, the inhibition entry in [15] is “Active”. Also, the inhibition result in data set [17] was “inactive”.
`C=C(C)[C@]12C[C@@H](C)[C@@]34O[C@](/C=C/[C@@H]5O[C@H]5CCCCCCCCC)(O[C@@H]1[C@@H]3[C@@H]1O[C@]1(CO)[C@@H](O)[C@]1(O)C(=O)C(C)=C[C@H]14)O2`: the outcome in data set [1], in data set [8], in [11], in data set [16], in data set [20] and in [21] was inactive. Also, the inhibition at 0.1 µg/mL in data set [2] and in data set [14] was 40% in each case. Also, the result in [3], in data set [4], in data set [5], in data set [7], in data set [9] and in [10] was Active. Also, the result in data set [12], in data set [13], in data set [18] and in data set [19] was Active. Further, the Activity entry in data set [6] is reported as “Non-Toxic”. Moreover, the inhibition result in [15] was “Active”. Also, the inhibition result in data set [17] is “inactive”.

By inhibition is commonly meant the change of the read-out against control, counted positive when it falls.

The record behind these values is ChEMBL document CHEMBL5325455, “Daphnanes diterpenes from the latex of Hura crepitans L. and their PKCζ-dependent anti-proliferative activity on colorectal cancer cells” (Bioorg Med Chem, 2023).
